# Measurements taken from ChEMBL document CHEMBL4376902, “CN128: A New Orally Active Hydroxypyridinone Iron Chelator” (J Med Chem, 2020).
# What was measured:
# [1] = Acid dissociation constant, pKa1 of the compound over pH 1.8 to 11.0 by spectrophotometric titration method; type: physicochemical
# Procedure, shortened: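 Automated spectrophotometric titration with 0.1 M KOH in 0.1 pH-unit steps. Reading accepted as stable when drift was <0.01 pH unit after a 1.5 min incubation. 10 mm path length cuvette. Spectra fitted by computer to obtain the pKa values.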
# [2] = Lipophilicity coefficient, logP of the compound in Tris buffer at pH 7.0 (100 mM/n-octanol); type: physicochemical
# Procedure, shortened: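 Octanol/water partition measured between n-octanol and 100 mM Tris buffer, pH 7.0.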
# [3] = Drug metabolism in rat bile assessed as (2S,3S,4S,5R,6S)-6-[[1-[(1R)-1-benzyl-2-hydroxyethyl]-2-methyl-4-oxo-3-pyridyl]oxy]-3,4,5-trihydroxy-tetrahydropyran-2-carboxylic acid formation at 150 umol/kg, po by LC/TOF/MS/MS analysis; type: ADME, organism-based; details: in vivo
# Procedure, shortened: (§1)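 Bile collected from rats after an oral dose of 150 μmol/kg. Metabolites characterised by β-glucuronidase hydrolysis and LC-TOFMS/MS. M2/M1 ratio followed over 8 h.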
# [4] = Drug metabolism in rat bile assessed as (2S,3S,4S,5R,6R)-3,4,5-trihydroxy-6-[(2R)-2-(3-hydroxy-2-methyl-4-oxo-1-pyridyl)-3-phenylpropoxy]tetrahydropyran-2-carboxylic acid/(2S,3S,4S,5R,6S)-6-[[1-[(1R)-1-benzyl-2-hydroxyethyl]-2-methyl-4-oxo-3-pyridyl]oxy]-3,4,5-trihydroxy-tetrahydropyran-2-carboxylic acid ratio formation at 150 umol/kg, po measured over 8 hrs by LC/TOF/MS/MS analysis; type: ADME, organism-based; details: in vivo; procedure, shortened: as §1
# Cytochrome P450 2C8 = biological target: T1, Cytochrome P450 2C8 (Homo sapiens, UniProt P10632); assay: Inhibition of CYP2C8 in human liver microsomes; type: ADME
# T1 sequence (P10632 whole entry): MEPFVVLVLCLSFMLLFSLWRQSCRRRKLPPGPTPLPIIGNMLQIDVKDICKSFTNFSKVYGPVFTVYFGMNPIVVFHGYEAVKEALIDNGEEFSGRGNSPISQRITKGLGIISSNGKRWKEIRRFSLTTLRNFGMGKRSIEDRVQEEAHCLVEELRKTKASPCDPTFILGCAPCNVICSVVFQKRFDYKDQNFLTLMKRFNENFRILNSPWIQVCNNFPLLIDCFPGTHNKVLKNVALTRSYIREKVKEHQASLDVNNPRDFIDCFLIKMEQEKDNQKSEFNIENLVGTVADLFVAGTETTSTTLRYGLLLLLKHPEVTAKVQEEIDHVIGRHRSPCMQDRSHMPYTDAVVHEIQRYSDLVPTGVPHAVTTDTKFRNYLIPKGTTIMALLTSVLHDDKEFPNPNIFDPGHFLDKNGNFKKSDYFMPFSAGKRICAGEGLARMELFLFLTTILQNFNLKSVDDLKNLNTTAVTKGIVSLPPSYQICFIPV
# [5] = Ratio of drug level in intestine to plasma in rat at 150 umol/kg, po measured within 10 mins by LC-MS/MS analysis; type: ADME, organism-based; details: intestine and plasma
# Procedure, shortened: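 SD rats (half male, half female, n = 6 per group) given a single oral 150 μmol/kg dose. Killed at 10 min, 30 min, 2 h or 6 h; tissues washed in saline, weighed and homogenised in acetonitrile/water 1:9 (125 mg/mL). Tissue levels compared with plasma.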
# [6] = Drug level in rat kidney at 150 umol/kg, po measured measured up to 6 hrs by LC-MS/MS analysis; type: ADME, organism-based; details: in vivo
# Procedure, shortened: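 Single oral dose of 150 μmol/kg to SD rats, half male and half female, n=6 per group. Rats decapitated at 10 min, 30 min, 2 h and 6 h. Tissues dissected, saline-washed, weighed and homogenised in acetonitrile/water 1:9 (125 mg/mL). Drug level measured against plasma; mean ± SE.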
# [7] = Binding affinity to Cu2+ ion assessed as affinity constant by spectrophotometric titration method
# [8] = Binding affinity to Al3+ ion assessed as affinity constant by spectrophotometric titration method
# [9] = AUC (0 to infinity) in Sprague-Dawley rat at 75 umol/kg, po measured up to 1440 mins by LC/MS/MS analysis; type: ADME, organism-based; set-up: dose 75 umol/kg, route oral, time infinity; details: in vivo, 24 h
# [10] = AUC (0 to infinity) in Sprague-Dawley rat at 600 umol/kg, po measured up to 1440 mins by LC/MS/MS analysis; type: ADME, organism-based; set-up: dose 600 umol/kg, time infinity, route oral; details: in vivo, 24 h
# [11] = Apparent clearance in Sprague-Dawley rat at 75 umol/kg, po measured up to 1440 mins by LC/MS/MS analysis; type: ADME, organism-based; details: in vivo, read-out: CL(app) (converted)
# [12] = Apparent clearance in Sprague-Dawley rat at 300 umol/kg, po measured up to 1440 mins by LC/MS/MS analysis; type: ADME, organism-based; details: in vivo, read-out: CL(app) (converted)
# [13] = Cmax in Sprague-Dawley rat at 75 umol/kg, po measured up to 1440 mins by LC/MS/MS analysis; type: ADME, organism-based; set-up: dose 75 umol/kg, route oral; details: in vivo
# [14] = Cmax in Sprague-Dawley rat at 150 umol/kg, po measured up to 1440 mins by LC/MS/MS analysis; type: ADME, organism-based; set-up: dose 150 umol/kg, route oral; details: in vivo
# [15] = Oral bioavailability in Sprague-Dawley rat at 75 umol/k measured up to 1440 mins by LC/MS/MS analysis; type: ADME, organism-based; details: in vivo, 75 umol/kg
# Procedure, shortened: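 Sprague-Dawley rats (200-250 g, half male, half female, n = 8 per route), fasted about 12 h. Dosed i.v. via tail vein at 75 μmol/kg or orally at 75-600 μmol/kg. Heparinised blood taken 0-1440 min; plasma protein-precipitated with acetonitrile and assayed by LC/MS/MS; bioavailability from oral vs i.v. exposure.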
# [16] = Toxicity in Sprague-Dawley rat assessed as induction of mortality at 200 mg/kg, po dosed once daily for 2 months as 5 days per week schedule; type: organism-based; details: in vivo, 120 h
# [17] = Toxicity in Sprague-Dawley rat assessed as induction of histopathological changes in bone marrow at 25 to 116 mg/kg, po dosed daily for 4 weeks during chronic 4 week toxicity test; type: organism-based; details: in vivo, 672 h
# [18] = Toxicity in Sprague-Dawley rat assessed as induction of histopathological changes in pancreas at 25 to 116 mg/kg, po dosed daily for 4 weeks and measured after additional 4 weeks period in absence of drug; type: organism-based; details: in vivo, 672 h
# [19] = Toxicity in Sprague-Dawley rat assessed as induction of histopathological changes in bone marrow at 25 to 116 mg/kg, po dosed daily for 4 weeks and measured after additional 4 weeks period in absence of drug; type: organism-based; details: in vivo, 672 h
# [20] = Toxicity in Sprague-Dawley rat assessed as induction of histopathological changes in thymus at 25 to 116 mg/kg, po dosed daily for 4 weeks and measured after additional 4 weeks period in absence of drug; type: organism-based; details: in vivo, 672 h
# Mus musculus [21] = assay: Toxicity in mouse assessed as reduction in neutrophils counts at 200 mg/kg, po dosed once daily for 2 months as 5 days per week schedule; details: in vivo, 120 h
# Mus musculus [22] = assay: Toxicity in mouse assessed as reduction in lymphocytes counts at 200 mg/kg, po dosed once daily for 2 months as 5 days per week schedule; details: in vivo, 120 h
# Mus musculus [23] = assay: Toxicity in mouse assessed as reduction in total white cell counts at 200 mg/kg, po dosed once daily for 2 months as 5 days per week schedule; details: in vivo, 120 h
smiles,measurement,setting,value
Cc1c(O)c(O)cc[n+]1[C@@H](CO)Cc1ccccc1.[Cl-],pKa,[1],3.26
same,logD,[2],0.62
same,Drug metabolism,[3],Metabolite_Detected
same,Ratio,[4],2.3 to 6.9
same,IC50,Cytochrome P450 2C8,> 200 µM
same,Kp at 10 min,[5],3.3 to 8.8
same,Drug uptake,[6],Not Active
same,K,[7],8.31 pM
same,log K,[7],10.4
same,K,[8],13 pM
same,log K,[8],12.2
same,AUC,[9],16400 ng·h/mL
same,AUC,[10],181000 ng·h/mL
same,CL/F,[11],21.2 mL/min/kg
same,CL/F,[12],15.3 mL/min/kg
same,Cmax,[13],8670 ng/mL
same,Cmax,[14],19900 ng/mL
same,bioavailability,[15],82.6%
same,Activity,[16],Non-Toxic
same,Activity,[17],Toxic
same,Activity,[18],Non-Toxic
same,Activity,[19],Non-Toxic
same,Activity,[20],Non-Toxic
same,Activity,Mus musculus [21],Non-Toxic
same,Activity,Mus musculus [22],Non-Toxic
same,Activity,Mus musculus [23],Non-Toxic
